Converted amounts (≈) assume the structure as drawn.
Experiments:
[1] = Metabolic stability in human liver microsomes assessed as parent compound remaining at 3 uM incubated for 120 mins by LC-MS/MS analysis; assay type: ADME, Microsome; conditions: read-out: Stabilty
[2] = Apparent permeability across apical to basolateral side in human Caco2 cells incubated for 2 hrs by LC-MS/MS analysis; assay type: ADME, cell-based, Caco-2; conditions: Caco-2
How it was run: (§1)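 Caco-2 monolayers grown three weeks to differentiate; compound in transport buffer pH 7.4 (glucose, 10 mM HEPES, HBSS) added apical (A-B) or basal (B-A) side, with or without 100 μM verapamil; 2 h incubation, both sides sampled. Lucifer yellow 100 μM on A side checks integrity (≤2% transport). Papp = (dQ/dt)/(C0 × A); efflux ratio = Papp(B→A)/Papp(A→B).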

[3] = Cytotoxicity against human MT2 cells assessed as reduction in cell viability incubated for 4 days by XTT assay; assay type: cell-based; conditions: MT2 cells, time 4 day
[4] = Apparent permeability across basolateral to apical side in human Caco2 cells incubated for 2 hrs by LC-MS/MS analysis; assay type: ADME, cell-based, Caco-2; conditions: Caco-2; how it was run: as §1
Cytochrome P450 3A4 = Cytochrome P450 3A4 (Homo sapiens, UniProt P08684); assay: Inhibition of human liver microsome CYP3A4 using midazolam as substrate incubated for 20 mins by LC-MS/MS analysis; assay type: ADME, microsomes
[5] = Induction viral infection in pseudovirus HIV1 ADA infected in dog Cf2Th-CCR5 cells incubated for overnight followed by pretreated for 30 mins and added to cells measured after 48 hrs by luciferase-based assay; assay type: cell-based; conditions: human immunodeficiency virus 1, cf2th-ccr5, 48.5 h
[6] = tested on: Human immunodeficiency virus 1; assay: Antiviral activity against pseudovirus HIV-1 HXB-2 harboring Env I424F mutant infected in human U87.CD4.CXCR4 cells assessed as reduction in viral infection pretreated for 30 mins before viral infection and measured after 3 days by luciferase based assay; assay type: functional, cell-based, M:B_HXB2R
How it was run: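 Pseudoviruses made in HEK293T by co-transfecting an Env-deleted backbone (pSG3Δenv or pNL4-3.Luc.R-.E-) with an HXB-2 Env plasmid carrying single or double substitutions; Env sequences confirmed by sequencing. Virus pretreated 30 min with graded compound, added to U87-CD4-CXCR4 cells (1 × 10⁴/well, plated overnight), incubated 3 days. Cells lysed, luciferase measured, IC50 calculated.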

Cytochrome P450 2B6 = biological target: T1, Cytochrome P450 2B6 (Homo sapiens, UniProt P20813); assay: Inhibition of human liver microsome CYP2B6 using bupropion as substrate incubated for 20 mins by LC-MS/MS analysis; assay type: ADME, microsomes
T1 sequence (P20813 whole entry): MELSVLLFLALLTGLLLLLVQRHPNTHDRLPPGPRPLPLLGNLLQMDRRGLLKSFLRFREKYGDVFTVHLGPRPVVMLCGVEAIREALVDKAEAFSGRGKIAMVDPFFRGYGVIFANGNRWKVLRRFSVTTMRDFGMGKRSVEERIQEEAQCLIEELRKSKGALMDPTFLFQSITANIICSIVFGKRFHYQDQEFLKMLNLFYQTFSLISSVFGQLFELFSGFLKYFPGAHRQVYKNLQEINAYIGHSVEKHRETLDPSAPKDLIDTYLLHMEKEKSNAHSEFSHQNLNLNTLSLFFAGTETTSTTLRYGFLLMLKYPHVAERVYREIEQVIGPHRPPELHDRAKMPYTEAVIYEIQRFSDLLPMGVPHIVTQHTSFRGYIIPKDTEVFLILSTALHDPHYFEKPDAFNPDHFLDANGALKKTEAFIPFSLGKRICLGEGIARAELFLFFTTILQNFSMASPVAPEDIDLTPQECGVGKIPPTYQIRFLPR

[7] = Solubility in 2 % DMSO at pH 7.4 at 500 uM incubated for 90 mins in shaker by spectrophotometry; assay type: physicochemical
How it was run: (§2)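 DMSO stock diluted to 500 μM in universal aqueous buffer pH 7.4 with 2 or 5% DMSO final; quadruplicate, 90 min shaking at room temperature in filter plate, vacuum filtered; filtrate in 20% acetonitrile read by UV absorbance at six wavelengths. Filtrate/standard ratio binned as ~500, 100–500 or <100 μM.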

[8] = Solubility in 5% DMSO at pH 7.4 at 500 uM incubated for 90 mins in shaker by spectrophotometry; assay type: physicochemical; how it was run: as §2
[9] = Protein binding in human plasma assessed as unbound fraction at 5 uM by LC-MS/MS analysis; assay type: ADME, cell-free
[10] = Cytotoxicity against dog Cf2Th-CCR5 cells assessed as reduction in cell viability incubated for 48 hrs by XTT assay; assay type: cell-based, Canis lupus familiaris; conditions: Cf2Th-CCR5 cells
[11] = Cytotoxicity against human PBMC cells assessed as reduction in cell viability incubated for 1 hr followed by complete medium addition and measured after 48 hrs by XTT assay; assay type: cell-based
[12] = Cytotoxicity against human TZM-bl cells assessed as reduction in cell viability incubated for 3 days by XTT assay; assay type: cell-based; conditions: TZM-bl cells, time 3 day
Cytochrome P450 2C19 = Cytochrome P450 2C19 (Homo sapiens, UniProt P33261); assay: Inhibition of human liver microsome CYP2C19 using mephenytoin as substrate incubated for 20 mins by LC-MS/MS analysis; assay type: ADME, microsomes
[13] = Metabolic stability in human liver microsomes assessed as intrinsic clearance at 3 uM incubated for 120 mins by LC-MS/MS analysis; assay type: ADME, Microsome; conditions: read-out: CLH

Sequence of Cytochrome P450 3A4 (P08684 whole entry): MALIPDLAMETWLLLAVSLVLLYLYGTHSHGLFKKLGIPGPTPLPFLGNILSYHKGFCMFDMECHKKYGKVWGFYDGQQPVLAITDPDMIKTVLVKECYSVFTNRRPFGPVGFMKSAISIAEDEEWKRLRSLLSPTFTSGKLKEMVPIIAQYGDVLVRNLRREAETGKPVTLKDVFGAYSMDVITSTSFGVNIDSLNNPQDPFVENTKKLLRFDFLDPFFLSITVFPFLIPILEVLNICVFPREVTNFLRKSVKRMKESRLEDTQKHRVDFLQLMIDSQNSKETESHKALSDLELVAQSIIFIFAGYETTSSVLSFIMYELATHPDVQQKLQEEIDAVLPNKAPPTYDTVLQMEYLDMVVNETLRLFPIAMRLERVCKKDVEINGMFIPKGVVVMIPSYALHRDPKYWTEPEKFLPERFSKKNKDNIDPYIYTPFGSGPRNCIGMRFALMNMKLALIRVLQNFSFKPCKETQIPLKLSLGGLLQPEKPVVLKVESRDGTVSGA
Sequence of Cytochrome P450 2C19 (P33261 whole entry): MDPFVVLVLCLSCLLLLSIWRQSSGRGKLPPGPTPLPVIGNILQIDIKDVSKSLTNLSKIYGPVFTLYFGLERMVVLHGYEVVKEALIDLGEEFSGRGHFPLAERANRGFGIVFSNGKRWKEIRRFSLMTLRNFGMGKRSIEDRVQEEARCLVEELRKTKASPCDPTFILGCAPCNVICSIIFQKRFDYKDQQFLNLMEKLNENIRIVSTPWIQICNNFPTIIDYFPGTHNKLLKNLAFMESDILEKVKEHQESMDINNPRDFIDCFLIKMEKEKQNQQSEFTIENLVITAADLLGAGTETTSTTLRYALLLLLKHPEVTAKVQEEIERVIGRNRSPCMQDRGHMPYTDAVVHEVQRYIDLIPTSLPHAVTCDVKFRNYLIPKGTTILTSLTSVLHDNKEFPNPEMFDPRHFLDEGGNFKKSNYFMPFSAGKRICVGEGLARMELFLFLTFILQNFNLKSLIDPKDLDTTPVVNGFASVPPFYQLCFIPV

NC[C@H](NC(=O)c1ccc(-c2ccc(C(F)(F)F)c(F)c2)[nH]1)c1nc(CO)cs1
remaining at 2 h, 3 µM [1]: 88.5%
Papp A→B at 2 h [2]: 0.602 ×10⁻⁶ cm/s
CC50 at 96 h [3]: 22.1 µM
Papp B→A at 2 h [4]: 17.7 ×10⁻⁶ cm/s
IC50 (Cytochrome P450 3A4): > 25 µM
Activity [5]: Non-Toxic
IC50 [6]: 0.88 µM
IC50 (Cytochrome P450 2B6): > 25 µM
solubility kinetic at […], 500 µM [7]: 100 µM (≈ 42.8 µg/mL)
solubility kinetic at […], 500 µM [8]: 100 µM (≈ 42.8 µg/mL)
fraction unbound at 5 µM [9]: 0.00949
CC50 at 48 h [10]: 34 µM
CC50 at 49 h [11]: 38.7 µM
CC50 at 72 h [12]: 21.9 µM
IC50 (Cytochrome P450 2C19): > 25 µM
microsomal CLint at 3 µM [13]: 1.8 µL/min/mg

Source: ChEMBL document CHEMBL4715822, “Structure-based lead optimization to improve antiviral potency and ADMET properties of phenyl-1H-pyrrole-carboxamide entry inhibitors targeted to HIV-1 gp120” (Eur J Med Chem, 2018)
